From PMC11184607 (ACS Pharmacology & Translational Science, 2024)
Bridge positions count the residues as written; N and C are the ends. Square brackets hold non-standard residues; d marks the D form. Peptide text beside a SMILES is read from it. * marks the point of attachment. NMeTrp(1-(4-Br-benzyl)) = CN[C@@H](Cc1cn(Cc2ccc(Br)cc2)c2ccccc12)C(=O)O; Butanoyl(2R-oxy,4-CN) = N#CCC[C@@H](O)C(=O)O; Abu(4,4,4-F3) = N[C@@H](CC(F)(F)F)C(=O)O; dNMeaIle = CC[C@H](C)[C@@H](NC)C(=O)O; NMe2Val = CC(C)[C@@H](C(=O)*)N(C)C; NMeI = CC[C@H](C)[C@H](NC)C(=O)O; NMeT = CN[C@H](C(=O)O)[C@@H](C)O; NMeL = CN[C@@H](CC(C)C)C(=O)O; Hiv = CC(C)[C@H](O)C(=O)O; NMeS = CN[C@@H](CO)C(=O)O; NMeA = CN[C@@H](C)C(=O)O; dNMeA = CN[C@H](C)C(=O)O

Tests used:
SPs of Sec61 substrates = conditions: read-out: IC50, SPs of other (insensitive) Sec61 substrates; cited from earlier work
VCAM1 [1] = assay: Immunoblot of TNFα-stimulated VCAM1 in SF-295 cells; format: cell-based, human; conditions: for Efficacy in suppressing TNFα-stimulated VCAM1 expression: 1 µM, 24 h; for IC50: read-out: IC50, VCAM1 expression, TNFα 10 ng/mL, 24 h
Procedure, shortened: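 SF-295 cells (RPMI 1640, 10% FBS) are cotreated 24 h with increasing concentrations of test compound plus TNFα 10 ng/mL. Controls are 0.1% DMSO-treated and untreated cells. VCAM1 and ICAM1 are immunoblotted after SDS-PAGE and PVDF transfer. Signals are normalized to a loading control. Concentration–response is fit to a logistic equation by nonlinear regression.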

BiP = assay: Immunoblot of BiP expression; format: cell-based, human; conditions: for BiP expression: HUVECs and U87-MG cells, 1 μM, 24 h
Hsp70 = assay: Immunoblot of Hsp70 in U87-MG cells; format: cell-based, human; conditions: 1 30 nM, 2 1 μM, 24 h
Procedure, shortened: (§1)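 U87-MG cells in MEM with 10% FBS are exposed 24 h to test compound (30 nM or 1 μM) or 0.1% DMSO. Protein-matched lysates (BCA) are run on SDS-PAGE, transferred to PVDF and detected with HRP secondary. Signals are normalized to α-tubulin and expressed relative to control. Three independent experiments; one-way ANOVA then t-test.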

[2] = tested on: patient-derived GSCs (M120, MGG6, M76, GBM8, and 157); format: cell-based, human; conditions: read-out: EC50 values, five GSC lines (M120, MGG6, M76, GBM8, 157); 72 h
VCAM1 [3] = assay: Immunoblot of VCAM1 transiently expressed in HEK293 cells; format: cell-based, human; conditions: 1 µM, 24 h
VEGF-A = VEGF-A in cell culture medium by ELISA; format: cell-based, human; conditions: 1 µM, sustained 24 h after removal
[4] = tested on: human cytokines and chemokines in the SF-268 secretome; assay: Secretome profiling of human cytokines/chemokines in SF-268 conditioned medium; format: cell-based; conditions: SF-268, 1 μM, medium collected 24 h after removal, relative to vehicle
Procedure, shortened: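 SF-268 cells are seeded in 96-well plates; next day they get complete medium with test compound (1 μM) or 0.1% DMSO for 24 h. Medium is then replaced by serum-free medium for a further 24 h. Conditioned medium is concentrated by centrifugation (75 min, 4000g), flash-frozen and run on a 48-plex multiplex laser-bead cytokine/chemokine immunoassay. 43 analytes are quantified (five below detection dropped); data are % of vehicle.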

U87-MG GBM cells = assay: Cell viability; format: cell-based, human; conditions: 72 h
Procedure, shortened: (§2)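 Cells are grown at 37 °C in 5% CO2. U87-MG and U251 are in MEM with 10% FBS, SF-268 in DMEM with 10% FBS, and SF-295 in RPMI 1640 with 10% FBS. HUVECs are pooled donors. Exposure is to the test compound (0.1 nM–1 μM) or 0.1% DMSO for 72 h. Viability is read by ATP luminescence as % of vehicle, n = 3 wells. […] comes from a logistic nonlinear fit over three independent comparisons.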

Hsp90 = assay: Immunoblot of Hsp90 in U87-MG cells; format: cell-based, human; conditions: 1 30 nM, 2 1 μM, 24 h
Procedure, shortened: as §1

[5] = tested on: HEK293FRT cells expressing WT or mutant (R66I) Sec61α; assay: Viability of WT versus Sec61α R66I mutant HEK293 cells; format: cell-based, human; conditions: 72 h or 3 + 3 day exposure
Procedure, shortened: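 HEK293FRT cells carrying Sec61α R66I, with wild-type comparators, are grown in DMEM with 10% FBS, 6 mM L-glutamine and 1 mM pyruvate. They are exposed to increasing test compound concentrations or 0.1% DMSO for 72 h, or 3 + 3 days to avoid nutrient deprivation. ATP viability is read as % of vehicle, n = 3 wells. Logistic nonlinear fit; ≥3 independent experiments.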

[6] = tested on: WT and mutant (R66I) Sec61α HCT116 colon cancer cells; assay: Viability of WT versus Sec61α R66I mutant HCT116 cells; format: cell-based, human; conditions: for Effect of Sec61α R66I mutation on cytotoxic response relative to WT HCT116 cells: 72 h and 6 days (3 + 3 day exposure)
SF-295 GBM cells = assay: Cell viability; format: cell-based, human; conditions: 72 h
Procedure, shortened: as §2

[7] = biological target: Gaussia luciferase (GLuc); assay: Gaussia luciferase; format: cell-based, human; conditions: 18 h; for Functional inhibition of GLuc secretion: relative to 1–3 or AprA
Procedure, shortened: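 U87-MG cells stably express GLuc after lentiviral transduction. Cells are seeded at 3000/well, allowed to adhere overnight, then given test compound or 0.1% DMSO for 18 h. Conditioned medium is read for luminescence with 1.2 μM final coelenterazine (3 s wait, 0.5 s integration). Adherent-cell ATP viability is read at the same time. Data are % of vehicle; IC50 comes from a logistic nonlinear fit; n ≥3 independent experiments.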

calreticulin (CALR) = assay: Immunoblot of calreticulin expression in U87-MG cells; format: cell-based, human; conditions: 1 μM, 24 h
Procedure, shortened: as §1

cancer cell lines = conditions: cited from earlier work
[8] = tested on: UPR markers (BiP, CHOP, sXBP1, GADD34, IRE1) mRNA; assay: qPCR of ER stress; format: cell-based, human; conditions: 300 nM, 24 h
Procedure, shortened: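 GSC neurospheres (MGG6, 83, M76, GBM8) are treated 24 h with test compound 80 nM, thapsigargin 300 nM, both together, or 0.1% DMSO. BiP, CHOP, sXBP1, GADD34 and IRE1 mRNA are measured by qPCR normalized to GAPDH and expressed as fold-change versus vehicle.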

**Q.** With CC(C)C[C@@H]1NC(=O)[C@H](Cc2cn(Cc3ccc(Br)cc3)c3ccccc23)N(C)C(=O)[C@H](CC(F)(F)F)NC(=O)[C@H](CC(C)C)N(C)C(=O)[C@H](CC(F)(F)F)NC(=O)[C@@H](CCC#N)OC(=O)[C@H](C)N(C)C1=O [KZR-8445] (cyclo(L[NMeA][Butanoyl(2R-oxy,4-CN)][Abu(4,4,4-F3)][NMeL][Abu(4,4,4-F3)][NMeTrp(1-(4-Br-benzyl))])) as the compound, how does the IC50 (SPs of Sec61 substrates) read?
**A.** The IC50 was over 25000 nM.

**Q.** What does the source list for CC[C@H](C)[C@H]1C(=O)N[C@@H](C)C(=O)N(C)[C@@H](CC(C)C)C(=O)N[C@@H](Cc2ccc(OC)cc2)C(=O)N(C)[C@H](C)C(=O)O[C@H](C)[C@H](N(C)C(=O)[C@H](CC(C)C)N(C)C(=O)[C@H](COC)N(C)C(=O)[C@@H](OC(=O)[C@H](C(C)C)N(C)C)C(C)C)C(=O)N(C)[C@@H](COC)C(=O)N1C [compound 2, [L-Hiv^2]-CbA] (NMe2Val-[Hiv][NMeS](Me)[NMeL][NMeT][NMeS](Me)[NMeI]A[NMeL]Y(Me)[dNMeA]; ester 4-C)?
**A.** Fold greater sensitivity of VCAM1 to 2 than to 3 (VCAM1 [1]): approximately 7 fold; Efficacy in suppressing TNFα-stimulated VCAM1 expression (VCAM1 [1]): fully efficacious; IC50 (VCAM1 [1]): 88 nM; BiP expression, GSC line 83 (BiP; 1 250 nM and 500 nM, 2 3 µM, 72 h): decrease; BiP expression (BiP): suppressed; Hsp70 expression (Hsp70): upregulation; EC50 [2]: < 3000 nM; Level of VCAM1 transiently expressed in HEK293 cells (VCAM1 [3]): statistically significant decreases; Inhibition of VEGF-A at 24 h (VEGF-A): statistically significant inhibition; Number of the 43 secreted proteins whose expression was decreased by <50% [4]: 24; Fold less potent than 1, U87-MG cells (U87-MG GBM cells): approximately 13 fold; Hsp90 expression (Hsp90): upregulation; Response of mutant Sec61(R66I) HEK293 cells relative to WT [5]: patterns of resistance; Effect of Sec61α R66I mutation on cytotoxic response relative to WT HCT116 cells [6]: decrease in cytotoxic efficacy; Fold less sensitive than 1, SF-295 cells (SF-295 GBM cells): 5 fold

**Q.** For CC[C@H](C)[C@H]1C(=O)N[C@@H](C)C(=O)N(C)[C@@H](CC(C)C)C(=O)N[C@@H](Cc2ccc(OC)cc2)C(=O)N(C)[C@@H](C)C(=O)O[C@H](C)[C@H](N(C)C(=O)[C@H](CC(C)C)N(C)C(=O)[C@H](COC)N(C)C(=O)[C@@H](OC(=O)[C@H](C(C)C)N(C)C)C(C)C)C(=O)N(C)[C@@H](COC)C(=O)N1C [compound 3, [L-Hiv^2, L-MeAla^11]-CbA] (NMe2Val-[Hiv][NMeS](Me)[NMeL][NMeT][NMeS](Me)[NMeI]A[NMeL]Y(Me)[NMeA]; ester 4-C), which “Efficacy in suppressing TNFα-stimulated VCAM1 expression” value (VCAM1 [1]) is on record?
**A.** The value was “partially effective”.

**Q.** And the IC50 (VCAM1 [1])?
**A.** Its IC50 is 620 nM.

**Q.** What about the IC50 ([7]; read-out: IC50, inhibition of GLuc secretion, U87-MG cells expressing GLuc, conditioned medium) of the same compound?
**A.** The IC50 was under 20 nM.

**Q.** What about the BiP expression (BiP) of the same compound?
**A.** The BiP expression was “no statistically significant change”.

**Q.** What about the EC50 [2] of the same compound?
**A.** Its EC50 is under 6000 nM.

**Q.** What about the “Level of VCAM1 transiently expressed in HEK293 cells” value (VCAM1 [3]) of the same compound?
**A.** Its value is “statistically significant decreases”.

**Q.** What about the “Inhibition of VEGF-A at 24 h” value (VEGF-A) of the same compound?
**A.** Its value is “statistically significant inhibition”.

**Q.** And the “Number of the 43 secreted proteins whose expression was decreased by <50%” value [4]?
**A.** Its value is 18.

**Q.** And the CALR expression (calreticulin (CALR))?
**A.** Its CALR expression is “less sensitive”.

**Q.** And the “Response of mutant Sec61(R66I) HEK293 cells relative to WT” value [5]?
**A.** The value was “patterns of resistance”.

**Q.** What about the “Cell viability of HCT116 cells at 72 h” value ([6]; 72 h, 0.3 nM–3 μM) of the same compound?
**A.** The value was “no change in the cell viability”.

**Q.** And the “Response of R66I mutant HCT116 cells at the extended end point” value ([6]; 6 days (3 + 3 day exposure))?
**A.** The value was “pattern of resistance”.

**Q.** What about the Cytotoxic efficacy range (cancer cell lines) of the same compound?
**A.** Its Cytotoxic efficacy range is “micromolar range”.

**Q.** Which “Functional inhibition of GLuc secretion” value [7] does the source give for CC[C@H](C)[C@@H]1C(=O)N[C@@H](C)C(=O)N(C)[C@@H](CC(C)C)C(=O)N[C@@H](Cc2ccc(OC)cc2)C(=O)N(C)[C@H](C)C(=O)O[C@H](C)[C@H](N(C)C(=O)[C@H](CC(C)C)N(C)C(=O)[C@H](COC)N(C)C(=O)[C@@H](OC(=O)[C@H](C(C)C)N(C)C)C(C)C)C(=O)N(C)[C@@H](COC)C(=O)N1C [compound 4, [L-Hiv^2, D-allo-Ile^7]-CbA] (NMe2Val-[Hiv][NMeS](Me)[NMeL][NMeT][NMeS](Me)[dNMeaIle]A[NMeL]Y(Me)[dNMeA]; ester 4-C) here?
**A.** The value was “loss of functional efficacy”.

**Q.** For CC[C@H](C)[C@@H]1C(=O)N[C@@H](C)C(=O)N(C)[C@@H](CC(C)C)C(=O)N[C@@H](Cc2ccc(OC)cc2)C(=O)N(C)[C@@H](C)C(=O)O[C@H](C)[C@H](N(C)C(=O)[C@H](CC(C)C)N(C)C(=O)[C@H](COC)N(C)C(=O)[C@@H](OC(=O)[C@H](C(C)C)N(C)C)C(C)C)C(=O)N(C)[C@@H](COC)C(=O)N1C [compound 5, [L-Hiv^2, D-allo-Ile^7, L-MeAla^11]-CbA] (NMe2Val-[Hiv][NMeS](Me)[NMeL][NMeT][NMeS](Me)[dNMeaIle]A[NMeL]Y(Me)[NMeA]; ester 4-C), which “Functional inhibition of GLuc secretion” value [7] is on record?
**A.** Its value is “loss of functional efficacy”.

**Q.** Which results are given for C[C@@]12OC(=O)[C@]1([C@@H](O)[C@@H]1C=CCCC1)NC(=O)[C@@H]2CCCl [marizomib, reference compound]?
**A.** Response of mutant Sec61(R66I) HEK293 cells relative to WT [5]: highly sensitive; Effect of Sec61α R66I mutation on cytotoxic response relative to WT HCT116 cells [6]: did not change the cytotoxic efficacy

**Q.** With C/C=C(/C)C(=O)O[C@H]1C(C)=C2[C@H]([C@@H]1OC(=O)CCCCCCC)[C@@](C)(OC(C)=O)C[C@H](OC(=O)CCC)[C@@]1(O)[C@H]2OC(=O)[C@@]1(C)O [thapsigargin, reference compound] as the compound, how does the “BiP, CHOP, sXBP1, GADD34 and IRE1 mRNA expression in GSCs” value [8] read?
**A.** Its value is “marked upregulation”.
